Common to all, as to assay type: functional
Test [1] deals with Candida albicans. Description: Antifungal activity against azole-susceptible Candida albicans ATCC MYA-2876 after 48 hrs by microbroth dilution method. Conditions: ATCC MYA-2876, 48 h. Put shortly:
(§1)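 Yeast MIC by broth microdilution, run in duplicate. The aminoglycoside compounds are read as MIC-0 (complete inhibition). Azoles are read as MIC-2 (50% inhibition).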
(In broth dilution the organism is exposed to a series of concentrations in liquid medium.)

Test [2] has as its system Candida albicans. Description: Antifungal activity against azole-susceptible Candida albicans ATCC MYA-2310 assessed as fractional inhibition after 48 hrs in presence of (2R,3S,4R,5R,6R)-5-amino-2-(aminomethyl)-6-((1R,2S,3S,4R,6S)-4,6-diamino-3-((2S,3R,4S,5S,6S)-4-amino-6-(dodecylthiomethyl)-3,5-dihydroxytetrahydro-2H-pyran-2-yloxy)-2-hydroxycyclohexyloxy)tetrahydro-2H-pyran-3,4-diol by checkerboard microdilution assay. The settings on record: ATCC MYA-2310, 48 h. Put shortly:
(§2)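 Checkerboard combinations of the aminoglycoside amphiphile with posaconazole against yeast strains, run in duplicate. Each agent's MIC is taken alone and in combination. The fractional inhibitory concentration index (FICI) is calculated to classify the interaction.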

Test [3] relates to Candida albicans. Description: Antifungal activity against azole-resistant Candida albicans ATCC 64124 assessed as fractional inhibition after 48 hrs in presence of (2R,3S,4R,5R,6R)-5-amino-2-(aminomethyl)-6-((1R,2S,3S,4R,6S)-4,6-diamino-3-((2S,3R,4S,5S,6S)-4-amino-6-(dodecylthiomethyl)-3,5-dihydroxytetrahydro-2H-pyran-2-yloxy)-2-hydroxycyclohexyloxy)tetrahydro-2H-pyran-3,4-diol by checkerboard microdilution assay. The settings on record: ATCC 64124, 48 h. In outline:
as §2

Test [4] deals with Candida albicans. Description: Antifungal activity against azole-resistant Candida albicans MYA-1003 after 48 hrs by microbroth dilution method. Conditions: MYA-1003, 48 h. Put shortly: as §1
The subject of test [5] is Candida albicans. Description: Antifungal activity against azole-resistant Candida albicans ATCC 90819 after 48 hrs in presence of (2R,3S,4R,5R,6R)-5-amino-2-(aminomethyl)-6-((1R,2S,3S,4R,6S)-4,6-diamino-3-((2S,3R,4S,5S,6S)-4-amino-6-(dodecylthiomethyl)-3,5-dihydroxytetrahydro-2H-pyran-2-yloxy)-2-hydroxycyclohexyloxy)tetrahydro-2H-pyran-3,4-diol by checkerboard microdilution assay. Conditions: ATCC 90819, 48 h. Put shortly: as §2

Test [6] has as its system Candida albicans. Description: Antifungal activity against azole-susceptible Candida albicans ATCC MYA-2876 after 48 hrs in presence of (2R,3S,4R,5R,6R)-5-amino-2-(aminomethyl)-6-((1R,2S,3S,4R,6S)-4,6-diamino-3-((2S,3R,4S,5S,6S)-4-amino-6-(dodecylthiomethyl)-3,5-dihydroxytetrahydro-2H-pyran-2-yloxy)-2-hydroxycyclohexyloxy)tetrahydro-2H-pyran-3,4-diol by checkerboard microdilution assay. The settings on record: ATCC MYA-2876, 48 h. In outline:
as §2

Test [7] concerns Candida albicans. Description: Antifungal activity against azole-susceptible Candida albicans ATCC MYA-2310 after 48 hrs in presence of (2R,3S,4R,5R,6R)-5-amino-2-(aminomethyl)-6-((1R,2S,3S,4R,6S)-4,6-diamino-3-((2S,3R,4S,5S,6S)-4-amino-6-(dodecylthiomethyl)-3,5-dihydroxytetrahydro-2H-pyran-2-yloxy)-2-hydroxycyclohexyloxy)tetrahydro-2H-pyran-3,4-diol by checkerboard microdilution assay. The settings on record: ATCC MYA-2310, 48 h. Put shortly:
as §2

The subject of test [8] is Candida albicans. Description: Antifungal activity against azole-resistant Candida albicans MYA-1237 after 48 hrs in presence of (2R,3S,4R,5R,6R)-5-amino-2-(aminomethyl)-6-((1R,2S,3S,4R,6S)-4,6-diamino-3-((2S,3R,4S,5S,6S)-4-amino-6-(dodecylthiomethyl)-3,5-dihydroxytetrahydro-2H-pyran-2-yloxy)-2-hydroxycyclohexyloxy)tetrahydro-2H-pyran-3,4-diol by checkerboard microdilution assay. Conditions: MYA-1237, 48 h. In outline:
as §2

The test system of test [9] is Candida albicans. Description: Antifungal activity against azole-resistant Candida albicans ATCC 90819 assessed as fractional inhibition after 48 hrs in presence of (2R,3S,4R,5R,6R)-5-amino-2-(aminomethyl)-6-((1R,2S,3S,4R,6S)-4,6-diamino-3-((2S,3R,4S,5S,6S)-4-amino-6-(dodecylthiomethyl)-3,5-dihydroxytetrahydro-2H-pyran-2-yloxy)-2-hydroxycyclohexyloxy)tetrahydro-2H-pyran-3,4-diol by checkerboard microdilution assay. The settings on record: ATCC 90819, 48 h. In outline: as §2

For test [10], the system named is Candida albicans. As to the kind of experiment: Antifungal activity against azole-resistant Candida albicans MYA-1003 after 48 hrs in presence of (2R,3S,4R,5R,6R)-5-amino-2-(aminomethyl)-6-((1R,2S,3S,4R,6S)-4,6-diamino-3-((2S,3R,4S,5S,6S)-4-amino-6-(dodecylthiomethyl)-3,5-dihydroxytetrahydro-2H-pyran-2-yloxy)-2-hydroxycyclohexyloxy)tetrahydro-2H-pyran-3,4-diol by checkerboard microdilution assay. The settings on record: MYA-1003, 48 h. In outline: as §2

Test [11] relates to Candida albicans. As to the kind of experiment: Antifungal activity against azole-resistant Candida albicans ATCC 64124 after 48 hrs by microbroth dilution method. Conditions: ATCC 64124, 48 h. Put shortly: as §1
Test [12] concerns Candida albicans. Description: Antifungal activity against azole-resistant Candida albicans ATCC 90819 after 48 hrs by microbroth dilution method. The settings on record: ATCC 90819, 48 h. In outline: as §1
Test [13] has as its system Candida albicans. As to the kind of experiment: Antifungal activity against azole-resistant Candida albicans ATCC 10231 after 48 hrs by microbroth dilution method. Conditions: ATCC 10231, 48 h. In outline: as §1
Test [14] has as its system Candida albicans. Description: Antifungal activity against azole-resistant Candida albicans MYA-1237 after 48 hrs by microbroth dilution method. Conditions: MYA-1237, 48 h. Put shortly: as §1
For test [15], the system named is Candida albicans. As to the kind of experiment: Antifungal activity against azole-susceptible Candida albicans ATCC MYA-2876 assessed as fractional inhibition after 48 hrs in presence of (2R,3S,4R,5R,6R)-5-amino-2-(aminomethyl)-6-((1R,2S,3S,4R,6S)-4,6-diamino-3-((2S,3R,4S,5S,6S)-4-amino-6-(dodecylthiomethyl)-3,5-dihydroxytetrahydro-2H-pyran-2-yloxy)-2-hydroxycyclohexyloxy)tetrahydro-2H-pyran-3,4-diol by checkerboard microdilution assay. Conditions: ATCC MYA-2876, 48 h. In outline:
as §2

The subject of a further test is Aspergillus nidulans. As to the kind of experiment: Antifungal activity against Aspergillus nidulans ATCC 38163 after 48 hrs by microbroth dilution method. The settings on record: ATCC 38163, 48 h. Put shortly:
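Filamentous fungus MIC by broth microdilution, run in duplicate. All compounds are read as MIC-0 (complete inhibition).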

Test [16] has as its system Candida albicans. Description: Antifungal activity against azole-resistant Candida albicans ATCC 10231 assessed as fractional inhibition after 48 hrs in presence of (2R,3S,4R,5R,6R)-5-amino-2-(aminomethyl)-6-((1R,2S,3S,4R,6S)-4,6-diamino-3-((2S,3R,4S,5S,6S)-4-amino-6-(dodecylthiomethyl)-3,5-dihydroxytetrahydro-2H-pyran-2-yloxy)-2-hydroxycyclohexyloxy)tetrahydro-2H-pyran-3,4-diol by checkerboard microdilution assay. The settings on record: ATCC 10231, 48 h. In outline: as §2

For test [17], the system named is Candida albicans. Description: Antifungal activity against azole-resistant Candida albicans MYA-1237 assessed as fractional inhibition after 48 hrs in presence of (2R,3S,4R,5R,6R)-5-amino-2-(aminomethyl)-6-((1R,2S,3S,4R,6S)-4,6-diamino-3-((2S,3R,4S,5S,6S)-4-amino-6-(dodecylthiomethyl)-3,5-dihydroxytetrahydro-2H-pyran-2-yloxy)-2-hydroxycyclohexyloxy)tetrahydro-2H-pyran-3,4-diol by checkerboard microdilution assay. The settings on record: MYA-1237, 48 h. In outline:
as §2

For test [18], the system named is Candida albicans. Description: Antifungal activity against azole-resistant Candida albicans ATCC 64124 after 48 hrs in presence of (2R,3S,4R,5R,6R)-5-amino-2-(aminomethyl)-6-((1R,2S,3S,4R,6S)-4,6-diamino-3-((2S,3R,4S,5S,6S)-4-amino-6-(dodecylthiomethyl)-3,5-dihydroxytetrahydro-2H-pyran-2-yloxy)-2-hydroxycyclohexyloxy)tetrahydro-2H-pyran-3,4-diol by checkerboard microdilution assay. The settings on record: ATCC 64124, 48 h. Put shortly: as §2

Test [19] concerns Candida albicans. Description: Antifungal activity against azole-resistant Candida albicans ATCC 10231 after 48 hrs in presence of (2R,3S,4R,5R,6R)-5-amino-2-(aminomethyl)-6-((1R,2S,3S,4R,6S)-4,6-diamino-3-((2S,3R,4S,5S,6S)-4-amino-6-(dodecylthiomethyl)-3,5-dihydroxytetrahydro-2H-pyran-2-yloxy)-2-hydroxycyclohexyloxy)tetrahydro-2H-pyran-3,4-diol by checkerboard microdilution assay. Conditions: ATCC 10231, 48 h. In outline: as §2

The test system of test [20] is Candida albicans. As to the kind of experiment: Antifungal activity against azole-resistant Candida albicans MYA-1003 assessed as fractional inhibition after 48 hrs in presence of (2R,3S,4R,5R,6R)-5-amino-2-(aminomethyl)-6-((1R,2S,3S,4R,6S)-4,6-diamino-3-((2S,3R,4S,5S,6S)-4-amino-6-(dodecylthiomethyl)-3,5-dihydroxytetrahydro-2H-pyran-2-yloxy)-2-hydroxycyclohexyloxy)tetrahydro-2H-pyran-3,4-diol by checkerboard microdilution assay. Conditions: MYA-1003, 48 h. In outline: as §2

Among the data in ChEMBL document CHEMBL3739331, “Synthesis and Bioactivities of Kanamycin B-Derived Cationic Amphiphiles” (J Med Chem, 2015) are MIC50 and MIC values, retold here.

For orientation: MIC50 means an inhibitory concentration at the 50% level, which refers to growth in some studies and to a panel of isolates in others. High values mean lower susceptibility, low ones higher susceptibility. For orientation: MIC means the lowest concentration that inhibits growth of the organism.

The structures appear in SMILES notation. ≈ marks a conversion by molar mass, not a printed value.

On to `CC[C@@H]([C@H](C)O)n1ncn(-c2ccc(N3CCN(c4ccc(OC[C@@H]5CO[C@@](Cn6cncn6)(c6ccc(F)cc6F)C5)cc4)CC3)cc2)c1=O` [POSACONAZOLE], for which the MIC50 was 7.8 µg/mL (≈ 11.1 µM) in the test with Candida albicans [1]; 15.6 µg/mL (≈ 22.3 µM) against Candida albicans [4]; above 62.5 µg/mL against Candida albicans [11]; 31.2 µg/mL (≈ 44.5 µM) against Candida albicans [12]; 0.5 µg/mL (≈ 0.713 µM) against Candida albicans [13]; 15.6 µg/mL (≈ 22.3 µM) against Candida albicans [14]. Besides, the MIC came to 1.56 µg/mL in the test with Candida albicans [2]; 1.56 µg/mL in the test with Candida albicans [3]; 0.78 µg/mL in the test with Candida albicans [5]; 0.78 µg/mL in the test on Candida albicans [6]; 0.39 µg/mL in the test with Candida albicans [7]; 0.78 µg/mL in the test on Candida albicans [8]. The MIC in the test with Candida albicans [9] is 0.78 µg/mL; in the test on Candida albicans [10], 0.78 µg/mL; in the test on Candida albicans [15] it was 1.56 µg/mL; with Aspergillus nidulans it was at most 1.95 µg/mL; with Candida albicans [16] it was 0.06 µg/mL; with Candida albicans [17] it was 0.78 µg/mL. Besides, the MIC in the test on Candida albicans [18] worked out at 0.78 µg/mL; in the test with Candida albicans [19] it was 0.06 µg/mL; with Candida albicans [20], 1.56 µg/mL.
